Results from ChEMBL document CHEMBL1145402, “Discovery of potent and muscle selective androgen receptor modulators through scaffold modifications” (J Med Chem, 2007).
pEC50, pKi: −log10 of the molar value. ≈ marks a conversion by molar mass, not a printed value.

Key:
Androgen receptor [1] = target: T1, Androgen receptor (Homo sapiens, UniProt P10275); experiment: Displacement of [3H]DHT from androgen receptor expressed in MDA-MB-453 cells; format: cell-based
T1 sequence (P10275 whole entry): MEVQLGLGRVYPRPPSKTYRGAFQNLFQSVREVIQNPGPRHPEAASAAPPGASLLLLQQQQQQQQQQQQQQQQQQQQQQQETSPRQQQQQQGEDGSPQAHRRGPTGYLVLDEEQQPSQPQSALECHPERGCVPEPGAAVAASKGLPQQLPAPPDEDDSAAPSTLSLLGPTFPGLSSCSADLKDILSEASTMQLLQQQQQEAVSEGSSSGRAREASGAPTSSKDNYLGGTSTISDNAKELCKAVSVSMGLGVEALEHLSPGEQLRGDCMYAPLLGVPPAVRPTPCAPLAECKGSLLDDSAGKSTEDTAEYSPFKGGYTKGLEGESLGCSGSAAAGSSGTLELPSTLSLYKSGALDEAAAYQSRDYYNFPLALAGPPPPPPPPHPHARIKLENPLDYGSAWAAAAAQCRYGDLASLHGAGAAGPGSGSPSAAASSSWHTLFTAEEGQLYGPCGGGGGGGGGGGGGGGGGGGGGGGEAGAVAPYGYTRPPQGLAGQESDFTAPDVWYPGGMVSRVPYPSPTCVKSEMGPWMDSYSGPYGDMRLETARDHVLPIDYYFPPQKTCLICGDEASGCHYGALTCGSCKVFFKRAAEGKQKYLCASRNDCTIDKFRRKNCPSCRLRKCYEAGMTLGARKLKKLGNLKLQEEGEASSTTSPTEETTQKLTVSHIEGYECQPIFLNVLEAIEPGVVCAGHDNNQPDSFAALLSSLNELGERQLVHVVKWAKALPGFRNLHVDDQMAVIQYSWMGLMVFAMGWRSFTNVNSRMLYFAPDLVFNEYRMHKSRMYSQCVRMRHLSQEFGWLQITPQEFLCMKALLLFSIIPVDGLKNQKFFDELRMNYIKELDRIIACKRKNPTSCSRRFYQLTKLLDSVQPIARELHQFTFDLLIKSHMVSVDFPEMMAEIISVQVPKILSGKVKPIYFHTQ

Androgen receptor [2] = target: T1, Androgen receptor; experiment: Agonist activity at androgen receptor expressed in C2C12 mouse cells by luciferase reporter transactivation assay; format: functional, cell-based
Rattus norvegicus [3] = experiment: Stimulation of ventral prostate tissue weight in Sprague-Dawley rat at 1 mg/kg, po after 14 days; format: functional, Prostate gland
Outline: (§1)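 Mature male rats were castrated two weeks before treatment. Compound was given […] once daily for two weeks, then levator ani muscle and ventral prostate were weighed. Weights are expressed as percent of a sham-operated, vehicle-treated intact control group, ±SEM.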

[4] = AUC(0-4h) in Sprague-Dawley rat at 10 mg/kg; format: ADME, organism-based; design: time < 5 hr, dose 10 mg/kg; settings: plasma
[5] = Cmax in Sprague-Dawley rat at 10 mg/kg, po; format: ADME, organism-based; design: dose 10 mg/kg, route oral; settings: in vivo
[6] = Aqueous solubility of the compound; format: physicochemical
Rattus norvegicus [7] = experiment: Stimulation of levator ani muscle weight in Sprague-Dawley rat at 1 mg/kg, po after 14 days; format: functional; outline: as §1
Rattus norvegicus [8] = experiment: Stimulation of ventral prostate tissue weight in Sprague-Dawley rat at 3 mg/kg, po after 14 days; format: functional, Prostate gland; outline: as §1
Rattus norvegicus [9] = experiment: Stimulation of levator ani muscle weight in Sprague-Dawley rat at 3 mg/kg, po after 14 days; format: functional; outline: as §1
Rattus norvegicus [10] = experiment: Stimulation of levator ani muscle weight in Sprague-Dawley rat at 0.01 mg/kg, po after 14 days; format: functional
Rattus norvegicus [11] = experiment: Stimulation of ventral prostate tissue weight in Sprague-Dawley rat at 0.01 mg/kg, po after 14 days; format: functional, Prostate gland

With `CC[C@H]1[C@@H]2[C@H](O)CCN2C(=O)N1c1ccc(C#N)c(Cl)c1C` as the molecule, how does the pKi (Androgen receptor [1]) read?
The pKi was 9.15.

What about the pEC50 (Androgen receptor [2]) of the same molecule?
Its pEC50 is 8.59.

With `Cc1c(N2C(=O)N3CC[C@H](O)[C@H]3[C@H]2C(F)(F)F)ccc(C#N)c1Cl` as the molecule, how does the pKi (Androgen receptor [1]) read?
Its pKi is 8.72.

And the pEC50 (Androgen receptor [2])?
The pEC50 was 7.32.

With `Cc1c(N2C[C@@H]3[C@H](O)CCN3C2=O)ccc(C#N)c1Cl` as the molecule, how does the pKi (Androgen receptor [1]) read?
The pKi was 8.70.

And the Activity (Rattus norvegicus [3])?
Its Activity is 14%.

What about the AUC(0-t) at 5 h [4] of the same molecule?
Its AUC(0-t) at 5 h is 6.38 µM·h.

And the Cmax [5]?
Its Cmax is 3.97 µM.

What about the solubility [6] of the same molecule?
Its solubility is 0.245 mg/mL (≈ 840 µM).

And the pEC50 (Androgen receptor [2])?
Its pEC50 is 7.82.

And the Activity (Rattus norvegicus [7])?
The Activity was 66%.

With `Cc1c(N2C(=O)N3CC[C@@H](O)[C@H]3[C@H]2C(F)(F)F)ccc(C#N)c1Cl` as the molecule, how does the pKi (Androgen receptor [1]) read?
The pKi was 8.66.

And the Activity (Rattus norvegicus [3])?
Its Activity is 1%.

What about the AUC(0-t) at 5 h [4] of the same molecule?
The AUC(0-t) at 5 h was 0.63 µM·h.

What about the Cmax [5] of the same molecule?
The Cmax was 0.245 µM.

And the solubility [6]?
Its solubility is 1.14 mg/mL (≈ 3170 µM).

And the pEC50 (Androgen receptor [2])?
Its pEC50 is 8.68.

What about the Activity (Rattus norvegicus [7]) of the same molecule?
Its Activity is 30%.

Which results are given for `Cc1c(N2C(=O)N3CC[C@H](O)[C@H]3[C@@H]2C)ccc(C#N)c1Cl`?
Activity (Rattus norvegicus [8]): 4%; Activity (Rattus norvegicus [9]): 44%; AUC(0-t) at 5 h [4]: 2.89 µM·h; Cmax [5]: 1.62 µM; solubility [6]: 0.613 mg/mL (≈ 2000 µM)

What does the source list for `CC[C@@H]1[C@@H]2[C@H](O)CCN2C(=O)N1c1ccc(C#N)c(Cl)c1C`?
pKi (Androgen receptor [1]): 8.64; pEC50 (Androgen receptor [2]): 8.13

Which Activity (Rattus norvegicus [10]) does the source give for `Cc1c(N2C(=O)[C@@H]3[C@H](O)CCN3C2=O)ccc(C#N)c1Cl` here?
The Activity was 59%.

What about the Activity (Rattus norvegicus [11]) of the same molecule?
The Activity was 3%.

And the AUC(0-t) at 5 h [4]?
The AUC(0-t) at 5 h was 8.8 µM·h.

What about the Cmax [5] of the same molecule?
Its Cmax is 6.9 µM.
